Test results: ChEMBL document CHEMBL1130339, “Structural analogues of the calanolide anti-HIV agents. Modification of the trans-10,11-dimethyldihydropyran-12-ol ring (ring C)” (J Med Chem, 1997); call rule not given here

Tests used:
[1] = test system: CEM-SS; test: Antiviral activity against HIV-1 determined by concentration which resulted in cytotoxicity of 50% of CEM-SS cell population relative to drug-free controls; type: functional, cell-based; conditions: Homo sapiens
Procedure, shortened: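 Cytotoxicity in uninfected CEM-SS cells (RPMI 1640, 10% heat-inactivated FCS, 25 mM HEPES, antibiotics; 37 °C, 5% CO2). Compounds dissolved in DMSO, diluted in medium, top concentration 100 µM, duplicate wells per concentration. 10^4 cells/well, 6-day incubation, viability by XTT dye. IC50 = concentration reducing cell growth by 50% of uninfected controls.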

[2] = test system: CEM-SS; test: Concentration required to protect CEM-SS cells from HIV-1 mediated uM; type: functional, cell-based, Homo sapiens
Procedure, shortened: (§1)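 CEM-SS cells were infected with HIV-1 RF at MOI about 0.12 TCID50/cell for 4 h at 37 °C, then the virus supernatant was removed. Cells at 10^4/well were exposed to compound diluted from DMSO (maximum 100 µM) in triplicate wells. After 6 days at 37 °C, 5% CO2, viability was read with XTT. EC50 = concentration giving 50% protection from viral cytopathicity relative to infected controls.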

[3] = test system: CEM-SS; test: Concentration required to protect CEM-SS cells from HIV-1 mediated cytopathicity by 50% relative to drug-free controls was determined; type: functional, cell-based, Homo sapiens; procedure, shortened: as §1
[4] = Therapeutic Index (IC50/EC50)
Procedure, shortened: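 Ratio of cytotoxic IC50 in uninfected CEM-SS cells to antiviral EC50 in HIV-1 RF-infected CEM-SS cells, both from 6-day XTT viability readings. Not determined when no EC50 was available.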

[5] = biological target: Human immunodeficiency virus type 1 reverse transcriptase (Human immunodeficiency virus 1, UniProt Q72547); test: Inhibition of HIV-1 reverse transcriptase using a poly(rC):oligo(dG)12-18 template primer
Procedure, shortened: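 HIV-1 reverse transcriptase inhibition was measured with a poly(rC):oligo(dG)12-18 template:primer system.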

SMILES | IC50 [1] [µM] | EC50 [2] | EC50 ([3]; Homo sapiens, CEM-SS) [µM] | TI [4] [Ratio] | EC50 [5] [µM] | EC50 ([3]; cem-ss) [µM]
CCCc1cc(=O)oc2c1c1c(c3oc(C)c(C)c(=O)c32)C=CC(C)(C)O1 | > 100 | Not Active |  |  |  | 
CCCc1cc(=O)oc2c3c(c4c(c12)OC(C)(C)C=C4)O[C@H](C)C(C)(C)C3=O | 19 |  | > 100 |  |  | 
CCCc1cc(=O)oc2c(C(=O)CC)c(OCC)c3c(c12)OC(C)(C)C=C3 | 6.6 | Not Active |  |  |  | 
CCCc1cc(=O)oc2c3c(c4c(c12)OC(C)(C)C=C4)O[C@H](C)C(C)(C)[C@@H]3O | 20 | Not Active |  |  |  | 
CCCc1cc(=O)oc2c3c(c4c(c12)OC(C)(C)C=C4)OC(C)(C)[C@H](C)[C@@H]3O (racemic) | 21 |  | > 100 |  |  | 
CCCc1cc(=O)oc2c3c(c4c(c12)OC(C)(C)C=C4)OC[C@H](C)[C@@H]3O (racemic) | 22 |  | 7.2 | 3.1 | 50 | 
CCCc1cc(=O)oc2c(C(=O)C(C)C(C)(C)O)c(O)c3c(c12)OC(C)(C)C=C3 (racemic) |  | Not Active |  |  |  | 
CCCc1cc(=O)oc2c3c(c4c(c12)OC(C)(C)C=C4)O[C@H](CC)[C@H](C)[C@H]3O (racemic) | 21 | Not Active |  |  |  | 
CCCc1cc(=O)oc2c3c(c4c(c12)OC(C)(C)C=C4)OC(C)(C)[C@H](C)[C@H]3O (racemic) | 21 |  | 5.7 | 3.7 | 5 | 
CCCc1cc(=O)oc2c3c(c4c(c12)OC(C)(C)C=C4)OC[C@H](C)C3=O (racemic) |  | Not Active |  |  |  | 
CCCc1cc(=O)oc2c3c(c4c(c12)OC(C)(C)C=C4)O[C@H](C(C)C)[C@@H](C)[C@@H]3O (racemic) | 6.5 | Not Active |  |  |  | 
CCCc1cc(=O)oc2c3c(c4c(c12)OC(C)(C)C=C4)O[C@H](CC)[C@H](C)[C@@H]3O (racemic) | 12 | Not Active |  |  |  | 
CCCc1cc(=O)oc2c3c(c4c(c12)OC(C)(C)C=C4)O[C@H](C)C(C)(C)[C@H]3O (racemic) | 15 |  | 2.4 | 6.2 | 32 | 
CCCc1cc(=O)oc2c3c(c4c(c12)OC(C)(C)C=C4)O[C@H](CC)[C@@H](C)[C@H]3O (racemic) | 14 |  | 1.7 | 8.2 | 2 | 
CCCc1cc(=O)oc2c3c(c4c(c12)OC(C)(C)C=C4)OC[C@H](C)[C@H]3O (racemic) | 22 | Not Active |  |  |  | 
CCCc1cc(=O)oc2c3c(c4c(c12)OC(C)(C)C=C4)O[C@H](C)[C@H](C)[C@H]3O (racemic) | 20 |  | > 100 |  |  | 
CCCc1cc(=O)oc2c3c(c4c(c12)OC(C)(C)C=C4)O[C@H](C)[C@@H](C)C3=O (racemic) | 19 |  | 1.2 | 16 | 40 | 

SMILES | IC50 [1] [µM] | EC50 [2] | EC50 ([3]; Homo sapiens, CEM-SS) [µM] | TI [4] [Ratio] | EC50 [5] [µM] | EC50 ([3]; cem-ss) [µM]
CCCc1cc(=O)oc2c(C(=O)C(C)(C)C(C)O)c(O)c3c(c12)OC(C)(C)C=C3 (racemic) | 37 | Not Active |  |  |  | 
CCCc1cc(=O)oc2c3c(c4c(c12)OC(C)(C)C=C4)O[C@H](C(C)C)[C@@H](C)[C@H]3O (racemic) | 6.5 | Not Active |  |  |  | 
CCCc1cc(=O)oc2c3c(c4c(c12)OC(C)(C)C=C4)O[C@H](C(C)C)[C@H](C)[C@@H]3O (racemic) | 6.9 | Not Active |  |  |  | 
CCCc1cc(=O)oc2c3c(c4c(c12)OC(C)(C)C=C4)O[C@H](C(C)C)[C@@H](C)C3=O (racemic) | 21 | Not Active |  |  |  | 
CCCc1cc(=O)oc2c(C(=O)[C@@H](C)[C@H](C)O)c(O)c3c(c12)OC(C)(C)C=C3 (racemic) | 22 |  | 2.3 | 9.6 |  | 
CCCc1cc(=O)oc2c(C(=O)[C@H](C)[C@H](C)O)c(O)c3c(c12)OC(C)(C)C=C3 (racemic) | 24 |  | 6.2 | 3.9 |  | 
CCCc1cc(=O)oc2c3c(c4c(c12)OC(C)(C)C=C4)OC(C)(C)[C@H](C)C3=O (racemic) | 2.4 | Not Active |  |  |  | 
CCCc1cc(=O)oc2c3c(c4c(c12)OC(C)(C)C=C4)O[C@H](C)[C@H](C)C3=O (racemic) | 12 |  | 2.8 | 4.3 | > 100 | 
CCCc1cc(=O)oc2c3c(c4c(c12)OC(C)(C)C=C4)OC(C)(C)CC3O (racemic) | 11 | Not Active |  |  |  | 
CCCc1cc(=O)oc2c3c(c4c(c12)OC(C)(C)C=C4)O[C@H](CC)[C@@H](C)C3=O (racemic) | 18 |  | > 100 |  |  | 
CCCc1cc(=O)oc2c3c(c4c(c12)OC(C)(C)C=C4)OC[C@H](C)C31OCOCO1 (racemic) | 6.3 | Not Active |  |  |  | 
CCCc1cc(=O)oc2c(C(O)CC)c(OCC)c3c(c12)OC(C)(C)C=C3 (racemic) | 16 | Not Active |  |  |  | 
CCCc1cc(=O)oc2c3c(c4c(c12)OC(C)(C)C=C4)O[C@H](CC)[C@@H](C)[C@@H]3O (racemic) | 18 |  | 2 | 9 | 3.2 | 
CCCc1cc(=O)oc2c3c(c4c(c12)OC(C)(C)C=C4)O[C@H](C)[C@@H](C)[C@@H]3O (racemic) [CALANOLIDE A] |  |  |  | 47 | 0.97 | 0.49
CCCc1cc(=O)oc2c3c(c4c(c12)OC(C)(C)C=C4)O[C@H](C)[C@H](C)[C@@H]3O (racemic) [CALANOLIDE C] | 18 | Not Active |  |  |  | 
CCCc1cc(=O)oc2c3c(c4c(c12)OC(C)(C)C=C4)O[C@H](C)[C@@H](C)[C@@H]3O [CALANOLIDE A] | 23 |  | 0.27 | 85 | 0.32 | 
